# Screening data from PubChem.
# Only some compounds are listed: those with a hit (about 2.1% of all), similar ones and a draw of the others.
# KLK7 zymogen act: activators of human kallikrein-7 zymogen; 0.9% of 370,000 active; purified proKLK7, EDANS-DABCYL substrate fluorescence; 100% is mature enzyme control, 0% vehicle; activation, % at 7 µM;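 active = activation above the mean of all tested compounds plus 3 SD, computed per campaign excluding outliers beyond control limits, cut at about 13% in these data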
# Target sequence (P49862 whole entry, looked up): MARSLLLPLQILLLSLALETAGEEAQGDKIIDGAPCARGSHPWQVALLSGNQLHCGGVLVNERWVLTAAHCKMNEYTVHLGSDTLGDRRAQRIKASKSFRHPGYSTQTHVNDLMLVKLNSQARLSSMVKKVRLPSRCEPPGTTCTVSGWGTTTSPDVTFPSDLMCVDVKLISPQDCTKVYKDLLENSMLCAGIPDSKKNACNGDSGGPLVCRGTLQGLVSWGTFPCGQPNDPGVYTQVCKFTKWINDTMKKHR
# RanGTP-Imp inh: disruptors of Ran-importin-beta complex formation – biochemical, FRET, CFP-Ran, YFP-importin-beta, homogeneous, primary screen | cell-free CFP-Ran/YFP-importin-beta FRET ratio | inhibition, % (no concentration beside the values) | 1.1% of 300,000 active;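 active = more than half of the replicate wells show a fall in the fluorescence ratio signal beyond about 16%, limit read from the data, passing the limit was not always enough; inconclusive = exactly half of the replicate wells pass the set limit; inactive = fewer than half of replicates pass the limit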;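 note: 0% = DMSO wells and 100% = Ran loaded with GDP instead of GTP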
# MEX-5 binding: C. elegans MEX-5 TCR-2 RNA binding activity | activity score (negative = inhibition of binding), % at 10 µM | MEX-5/FITC-TCR2 RNA binding, fluorescence polarization; hits give low values | AID 1832 | 0.38% of 300,000 active;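 active = inhibition past about -25% in most replicates, and total fluorescence under double the plate's negative control median, limit read from the data; inconclusive = replicates evenly split on the limit, or fluorescence at least double controls; inactive = too little inhibition in most replicates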;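 note: 0% = DMSO and -100% = 5 µM competing unlabeled TCR2 RNA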
# Runt-CBFb FRET: inhibitors of human RUNX1 Runt domain binding to CBFb; Q01196+Q13951; Cerulean-Runt/Venus-CBFb FRET ratio 530/480, 1 h; inhibition, % at 20 µM; 0.46% of 220,000 active; AID 1496;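 active = inhibition over about 50% at 20 µM in the single-dose screen, limit read from the data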;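 note: 0% = DMSO wells and 100% = excess unlabeled CBFb competitor control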
#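 Assay system: Cerulean-Runt domain fusion protein, energy donor; Signal: fluorescence energy transfer, 422 nm excitation, 530/480 nm emission; Timing: 1 h compound exposure, room temperature; Control set: unlabeled CBFb; Medium: Tris buffer pH 7.5 with salts and BSA; Compound: single test concentration of 20 µM, 1% DMSO final; Probe or stimulus: Venus-CBFb 100 nM.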
# Runt-SMMHC FRET: inhibitors of human RUNX1 Runt domain binding to CBFb-SMMHC. AID 1434. inhibition, % at 20 µM. Q01196+Q13951. 0.74% of 220,000 active. Cerulean-Runt/Venus-CBFb-SMMHC FRET ratio 530/480, 1 h;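 active = mean inhibition across duplicate retests at 20 µM reaching about 50%, limit read from the data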;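 note: 0% = DMSO wells and 100% = wells with excess untagged CBFb-SMMHC; inhibitors lower the FRET ratio by blocking Runt binding to CBFb-SMMHC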
# * hit, by the source's call; ? = inconclusive; / = not tested or not shown.
SMILES,KLK7 zymogen act,RanGTP-Imp inh,MEX-5 binding,Runt-CBFb FRET,Runt-SMMHC FRET
Nc1c(C(=O)NC2CCCCC2)c2nc3ccccc3nc2n1/N=C/c1ccco1,/,/,/,17.4,52.4*
O=C1CCC(C(=O)N(CCO)Cc2ccccc2)CN1CC1CCCCC1 (configuration not stated),-0.5,-1.1,-0.5,/,/
COc1ccc(-c2ccc(-c3noc(C4CCCCC4)n3)c(OC)n2)cc1,-6.4,18.9*,2.5,0.5,5.0
Cc1cccn2c(=O)c3cc(S(=O)(=O)c4ccc(F)cc4)c(=N)n(Cc4ccco4)c3nc12,-10.9,84.4*,-0.2,9.8,81.2*
Cc1cccc(NC(=O)c2cc(-c3ccc(C)s3)nc3ccccc23)n1,-91.6,1.6,2.4,3.5,0.2
COc1ccc(-c2nc3ccc(C(=O)NCC(OC)OC)cc3nc2-c2ccc(OC)cc2)cc1,-22.3,15.5*,0.5,4.1,2.8
CC(=O)Nc1cnc(-c2cccc(C(=O)N3CCOCC3)c2)cn1,0.5,/,/,/,/
O=C(CCNS(=O)(=O)c1ccc(OC(F)(F)F)cc1)Nc1cccc(S(=O)(=O)N2CCCC2)c1,-0.8,/,/,/,/
CCOC(=O)c1c[nH]n2c(=S)ncnc12,0.0,/,/,/,/
CC(C)NC(=O)OC1CC2CC1[C@H]1CCCCN1C2=O (some centres not stated),-0.3,/,/,/,/
CNS(=O)(=O)c1cn(CC(=O)NCc2cccc(OC)c2)cc1S(=O)(=O)NC,0.0,6.4,-1.0,/,/
CCCN(CCC)c1nc2ccccc2nc1C(C#N)C(=O)OC(C)COC (configuration not stated),5.7,23.1*,-7.4,/,/
CC1(C)CC2(C)OC(=N)C1(C#N)C2(C#N)C#N (configuration not stated),-0.4,1.1,-0.1,-1.1,-2.3
CC(=O)N(C1=C(Cl)C(=O)c2ccccc2C1=O)C1CCCCC1,-1.2,4.0,-48.2*,33.1,69.9*
O=C(O)c1cccc(-n2cccc2/C=C/[N+](=O)[O-])c1,0.8,3.1,-35.6*,11.5,2.1
CCc1nnc(NS(=O)(=O)c2ccc(NC(=O)c3ccc([N+](=O)[O-])s3)cc2)s1,-0.1,/,/,/,/
COc1ccc(CCN2CC(C(=O)OCC(=O)N(C)Cc3ccccc3)CC2=O)cc1OC (configuration not stated),-0.7,/,/,/,/
CCCc1ccc(C(O)c2ncc(-c3cccc(C)c3)[nH]2)cc1 (configuration not stated),0.4,/,/,/,/
O=C(Cc1c(Cl)cccc1Cl)N1CCN(S(=O)(=O)c2cccs2)CC1,0.2,/,/,/,/
CN1C(N)=NC(=O)/C1=C\c1ccc(Br)cc1,-0.5,1.3,-2.3,/,/
COc1ccc(N2CCCN(CC(=O)Nc3ccc(Cl)c(Cl)c3)CC2)cc1,-0.2,/,/,/,/
COc1ccc(-c2ccc(-c3noc(-c4cccs4)n3)c(OC)n2)cc1,0.0,29.6*,-4.1,9.8,-68.2
CCCCCCOc1ccc(/C=c2\s/c(=C(/C#N)C(=O)NCc3ccco3)n(-c3ccccc3)c2=O)cc1,-0.5,26.9*,-4.7,-250.0,8.3
Cc1ccc(C2C3CSCC=C3C(C#N)=C(N)C2(C#N)C#N)cc1 (configuration not stated),5.7,15.8*,-2.9,-5.2,-23.2
CNc1ccc2ncc(-c3ccc(OC)c(OC)c3)n2n1,45.0*,/,/,/,/
SMILES,KLK7 zymogen act,RanGTP-Imp inh,MEX-5 binding,Runt-CBFb FRET,Runt-SMMHC FRET
COC(=O)Cn1c(=NC(=O)c2ccc(S(=O)(=O)N3CCc4ccccc4C3)cc2)sc2cc(OC)ccc21,-29.0,23.1*,0.2,-34.2,-25.3
Cc1cccc(CN2C(=O)N/C(=C/c3ccc(C)s3)C2=O)c1,-0.4,?,-28.9*,2.0,0.2
CCN1/C(=C2\OC(=S)N(C)C2=O)Sc2ccccc21,-0.2,-4.1,-0.7,14.0,63.8*
Cc1cccn2c(=O)c3cc(S(=O)(=O)c4ccccc4)c(=N)n(Cc4ccco4)c3nc12,-6.1,93.2*,1.8,/,/
O=c1[nH][nH]c2cc(=O)n(-c3ccc(Cl)cc3)nc12,0.0,-2.4,-32.1*,-4.8,-1.2
CCn1c2ccccc2c2nc3cc(OC)c(OC)cc3nc21,-18.7,88.8*,-1.1,1.6,4.5
CN(/N=C/c1cc(Cl)cc(Cl)c1O)C(=S)NC(C)(C)C,-3.4,4.5,-2.0,35.7,90.1*
O=c1cc(CSc2nc3ccccc3c(=O)[nH]2)c2ccc(O)cc2o1,-10.8,6.5,-3.8,21.1,51.9*
N=c1c(C(=O)NCCc2ccccc2)cc2c(=O)n3ccccc3nc2n1Cc1ccco1,-9.1,73.7*,-6.3,/,/
COc1ccc(OC)c(C(=O)NC(CC(N)=O)c2ccc(N3CCN(c4ccc(F)cc4)CC3)c([N+](=O)[O-])c2)c1 (configuration not stated),0.7,3.3,-0.6,/,/
Nc1nc(-c2ccccc2)[nH]c(=O)c1N,-19.5,4.1,-26.2*,9.2,17.2
CCOCCCNC(=O)c1c(N)n(-c2ccc3c(c2)OCO3)c2nc3ccccc3nc12,-1.6,132.5*,-0.1,11.7,40.1
CC(=O)c1cc(-c2cccc(CO)c2)c(=O)n2c1CCC2,0.5,/,/,/,/
Cc1ccccc1-c1cccc2c3c([nH]c12)[C@@H]1C[C@H]2[C@@H](CN1CC3)[C@H](C)ON2C,2.6,/,/,/,/
COc1cccc(-c2cnc(C(O)c3c(C)cccc3C)[nH]2)c1 (configuration not stated),-0.2,/,/,/,/
N=c1c(C(=O)NC2CCCC2)cc2c(=O)n3ccccc3nc2n1C1CCCCC1,-4.5,180.7*,-0.8,/,/
COCCn1c(=N)c(C(=O)NCCc2ccc(OC)cc2)cc2c(=O)n3cccc(C)c3nc21,-1.1,77.6*,-6.1,108.5*,113.7*
COCCCNC(=O)c1cc2c(=O)n3cccc(C)c3nc2n(C(C)C)c1=N,4.4,187.8*,0.0,17.9,57.4*
COC(=O)[C@]12C[C@H](CC(=O)NCc3cccs3)C(=O)N(Cc3ccc4c(c3)OCO4)C1=C[C@H](C(C)C)O[C@@H]2C1CC1,0.8,/,/,/,/
Cc1cc2c(n1-c1ccc(C(=O)O)cc1)CCCCC2,/,1.1,-62.3*,/,/
